Measurements: article PMC5598146 (Toxicology Reports, 2015)

System: bred female Crl:CD(SD) rats
Test: Definitive developmental toxicity study
Assay type: in vivo, rat
Procedure, shortened: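 Bred female Crl:CD(SD) rats, 25/group, dosed once daily by oral gavage at 0, 250, 500 or 1000 mg/kg/day from gestation Days 6 through 20. Laparohysterectomy on gestation Day 21. Uteri, placentae and ovaries were examined; viable and dead fetuses, early and late resorptions, implantations and corpora lutea were counted; gravid uterine weight, net body weight and fetal weights were recorded.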

Cc1nc2cccc(OCC(C)(C)C(=O)NC(C)C)c2c(N)c1C(=O)O [S9632, 4-amino-5-(3-(isopropylamino)-2,2-dimethyl-3-oxopropoxy)-2-methylquinoline-3-carboxylic acid]
Corpora Lutea, Mean (250 mg/kg/d): 16.3
Corpora Lutea, Total (250 mg/kg/d): 407
Dead fetuses, Mean (250 mg/kg/d): 0
Dead fetuses, Total (250 mg/kg/d): 0
Fetal Wt., Mean (250 mg/kg/d): 5.5 g
Fetuses Sex F, Mean (250 mg/kg/d): 6.8
Fetuses Sex F, Total (250 mg/kg/d): 169
Fetuses Sex M, Mean (250 mg/kg/d): 7.6
Fetuses Sex M, Total (250 mg/kg/d): 189
Implant. sites, Mean (250 mg/kg/d): 15.3
Implant. sites, Total (250 mg/kg/d): 382
Post-implant. loss, Mean (250 mg/kg/d): 1.0
Post-implant. loss, Total (250 mg/kg/d): 24
Pre-implant. loss, Mean (250 mg/kg/d): 1.0
Pre-implant. loss, Total (250 mg/kg/d): 25
Resorptions Early, Mean (250 mg/kg/d): 1.0
Resorptions Early, Total (250 mg/kg/d): 24
Resorptions Late, Mean (250 mg/kg/d): 0
Resorptions Late, Total (250 mg/kg/d): 0
Viable fetuses, Mean (250 mg/kg/d): 14.3
Viable fetuses, Total (250 mg/kg/d): 358
Malformations, fetuses (litters) (250 mg/kg/day): 1(1)
Corpora Lutea, Mean (500 mg/kg/d): 16.8
Corpora Lutea, Total (500 mg/kg/d): 421
Dead fetuses, Mean (500 mg/kg/d): 0
Dead fetuses, Total (500 mg/kg/d): 0
Fetal Wt., Mean (500 mg/kg/d): 5.4 g
Fetuses Sex F, Mean (500 mg/kg/d): 7.4
Fetuses Sex F, Total (500 mg/kg/d): 184
Fetuses Sex M, Mean (500 mg/kg/d): 7.1
Fetuses Sex M, Total (500 mg/kg/d): 177
Implant. sites, Mean (500 mg/kg/d): 15.3
Implant. sites, Total (500 mg/kg/d): 383
Post-implant. loss, Mean (500 mg/kg/d): 0.9
Post-implant. loss, Total (500 mg/kg/d): 22
Pre-implant. loss, Mean (500 mg/kg/d): 1.5
Pre-implant. loss, Total (500 mg/kg/d): 38
Resorptions Early, Mean (500 mg/kg/d): 0.5
Resorptions Early, Total (500 mg/kg/d): 12
Resorptions Late, Mean (500 mg/kg/d): 0.4
Resorptions Late, Total (500 mg/kg/d): 10
Viable fetuses, Mean (500 mg/kg/d): 14.4
Viable fetuses, Total (500 mg/kg/d): 361
Malformations, fetuses (litters) (500 mg/kg/day): 1(1)
Corpora Lutea, Mean (1000 mg/kg/d): 16.5
Corpora Lutea, Total (1000 mg/kg/d): 413
Dead fetuses, Mean (1000 mg/kg/d): 0
Dead fetuses, Total (1000 mg/kg/d): 0
Fetal Wt., Mean (1000 mg/kg/d): 5.6 g
Fetuses Sex F, Mean (1000 mg/kg/d): 7.8
Fetuses Sex F, Total (1000 mg/kg/d): 194
Fetuses Sex M, Mean (1000 mg/kg/d): 7.2
Fetuses Sex M, Total (1000 mg/kg/d): 181
Implant. sites, Mean (1000 mg/kg/d): 15.7
Implant. sites, Total (1000 mg/kg/d): 393
Post-implant. loss, Mean (1000 mg/kg/d): 0.7
Post-implant. loss, Total (1000 mg/kg/d): 18
Pre-implant. loss, Mean (1000 mg/kg/d): 0.80
Pre-implant. loss, Total (1000 mg/kg/d): 20
Resorptions Early, Mean (1000 mg/kg/d): 0.7
Resorptions Early, Total (1000 mg/kg/d): 18
Resorptions Late, Mean (1000 mg/kg/d): 0
Resorptions Late, Total (1000 mg/kg/d): 0
Viable fetuses, Mean (1000 mg/kg/d): 15.0
Viable fetuses, Total (1000 mg/kg/d): 375
Malformations, fetuses (litters) (1000 mg/kg/day): 3(3)
